Active and inactive are the calls of the source. The calls are words filed in the database; no cut-off is given here.
Key:
[1] = Acute toxicity in Balb/c mouse xenografted with Capan1 cells assessed as mean weight loss at 50 mg/kg, ip qd administered for 5 days in presence of cisplatin measured on day 10 relative to control; type: organism-based; settings: in vivo, 240 h, time 10 day
Summary of the method: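 Male BALB/c nude mice carried Capan-1 xenografts (5×10^6 cells s.c.), randomized at ~150 mm³ (6 per group). Treatment was 25 or 50 mg/kg intraperitoneally or 100 mg/kg by oral gavage, once daily on days 0-4. Cisplatin 6 mg/kg in saline was given intraperitoneally on day 2, 45 min after the partner drug. Tumor volume and body weight were measured 2-3 times weekly.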

[2] = biological target: T1, Protein cereblon/Poly [ADP-ribose] polymerase 1 (Homo sapiens, UniProt P09874+Q96SW2); experiment: Protac activity at CRBN/PARP1 in human MDA-MB-436 cells assessed as reduction in PARP1 protein level at 0.01 to 10 uM incubated for 12 hrs by western blot analysis; type: cell-based; settings: dose microM 0.01-10, time 12.0 hrs
Summary of the method: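 MDA-MB-436 or SW620 cells dosed at 1, 10, 100, 1000 nM and 10 µM for 12 h; PARP1 assessed by western blot of RIPA lysates (20-30 µg protein), β-tubulin as loading control.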
Target sequence in this assay (P09874 2-1014 limits assumed): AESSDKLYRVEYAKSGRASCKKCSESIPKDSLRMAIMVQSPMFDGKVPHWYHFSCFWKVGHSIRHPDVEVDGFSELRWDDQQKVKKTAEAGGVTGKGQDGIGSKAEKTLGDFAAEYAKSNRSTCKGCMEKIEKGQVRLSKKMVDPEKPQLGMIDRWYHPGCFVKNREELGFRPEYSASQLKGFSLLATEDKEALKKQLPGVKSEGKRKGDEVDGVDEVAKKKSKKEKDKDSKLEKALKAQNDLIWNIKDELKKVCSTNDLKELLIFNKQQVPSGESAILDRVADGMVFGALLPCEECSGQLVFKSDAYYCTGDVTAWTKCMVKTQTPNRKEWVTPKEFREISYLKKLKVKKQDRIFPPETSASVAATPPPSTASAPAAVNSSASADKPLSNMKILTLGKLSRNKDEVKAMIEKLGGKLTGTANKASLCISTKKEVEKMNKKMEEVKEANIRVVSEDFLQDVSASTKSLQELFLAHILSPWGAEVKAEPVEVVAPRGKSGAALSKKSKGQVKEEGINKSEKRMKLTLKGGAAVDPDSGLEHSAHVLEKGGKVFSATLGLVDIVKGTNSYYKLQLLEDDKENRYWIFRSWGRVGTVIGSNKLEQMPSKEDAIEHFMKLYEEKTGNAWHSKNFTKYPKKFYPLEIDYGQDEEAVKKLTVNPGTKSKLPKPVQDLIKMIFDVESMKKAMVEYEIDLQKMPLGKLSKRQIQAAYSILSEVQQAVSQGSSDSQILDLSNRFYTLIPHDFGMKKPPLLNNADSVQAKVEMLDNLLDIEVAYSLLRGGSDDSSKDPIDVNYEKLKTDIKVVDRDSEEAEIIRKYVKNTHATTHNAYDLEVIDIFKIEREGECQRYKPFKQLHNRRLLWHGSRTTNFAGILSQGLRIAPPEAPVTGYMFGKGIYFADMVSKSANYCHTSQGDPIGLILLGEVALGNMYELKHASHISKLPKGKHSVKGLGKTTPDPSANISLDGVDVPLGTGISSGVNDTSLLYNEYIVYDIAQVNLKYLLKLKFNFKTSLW
Target sequence in this assay (Q96SW2 whole entry partner): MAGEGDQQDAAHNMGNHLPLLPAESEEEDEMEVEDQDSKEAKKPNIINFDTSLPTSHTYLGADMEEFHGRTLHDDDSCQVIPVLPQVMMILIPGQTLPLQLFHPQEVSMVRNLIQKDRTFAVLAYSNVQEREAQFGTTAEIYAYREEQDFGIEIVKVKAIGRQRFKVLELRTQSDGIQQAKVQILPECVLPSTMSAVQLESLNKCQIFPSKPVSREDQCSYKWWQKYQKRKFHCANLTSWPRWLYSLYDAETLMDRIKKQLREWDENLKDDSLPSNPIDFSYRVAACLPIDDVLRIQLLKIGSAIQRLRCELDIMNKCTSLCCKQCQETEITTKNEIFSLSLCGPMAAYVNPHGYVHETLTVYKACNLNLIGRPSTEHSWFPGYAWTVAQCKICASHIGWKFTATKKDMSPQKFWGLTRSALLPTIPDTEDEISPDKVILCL

[3] = biological target: T1, Protein cereblon/Poly [ADP-ribose] polymerase 1; experiment: Protac activity at CRBN/PARP1 in human MDA-MB-436 cells assessed as induction of PARP1 degradation at 30 nM incubated for 24 hrs in presence of proteasome inhibitor MG132 by Western blot analysis
Target sequence in this assay (P09874 2-1014 limits assumed): as the sequence (P09874 2-1014 limits assumed) above
Target sequence in this assay (Q96SW2 whole entry partner): as the sequence (Q96SW2 whole entry partner) above

[4] = Cmax in ICR mouse at 25 mg/kg, ip by LC-tandem mass spectrometry analysis; type: ADME, organism-based; design: route intraperitoneal, dose 25 mg/kg; settings: in vivo
Summary of the method: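 Female ICR mice (20-23 g, 6-7 weeks old, n = 3) received a single 25 mg/kg intraperitoneal dose formulated in 5% DMSO/15% Solutol HS15/80% D5W. Plasma was sampled at 0.5, 1, 2, 4, 6, 8 and 24 h and protein-precipitated with methanol. Compound was quantified by LC-MS/MS against a standard curve.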

[5] = Plasma concentration in ICR mouse at 25 mg/kg, ip at 0.25 hrs postinjection by LC-tandem mass spectrometry analysis; type: ADME, organism-based
[6] = biological target: T1, Protein cereblon/Poly [ADP-ribose] polymerase 1; experiment: Protac activity at CRBN/PARP1 in human SW-620 cells assessed as induction of PARP1 degradation at 30 nM measured within 1 hr by Western blot analysis; type: cell-based; settings: time hrs <=1
Summary of the method: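 Time course at 30 nM in MDA-MB-436 or SW620 cells; PARP1 immunoblotted at successive time points, β-tubulin as loading control.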
Target sequence in this assay (P09874 2-1014 limits assumed): as the sequence (P09874 2-1014 limits assumed) above
Target sequence in this assay (Q96SW2 whole entry partner): as the sequence (Q96SW2 whole entry partner) above

[7] = biological target: T1, Protein cereblon/Poly [ADP-ribose] polymerase 1; experiment: Protac activity at CRBN/PARP1 in human SW-620 cells assessed as induction of PARP1 degradation at 30 nM incubated for 24 hrs in presence of proteasome inhibitor carfilzomib by Western blot analysis; type: cell-based
Target sequence in this assay (P09874 2-1014 limits assumed): as the sequence (P09874 2-1014 limits assumed) above
Target sequence in this assay (Q96SW2 whole entry partner): as the sequence (Q96SW2 whole entry partner) above

[8] = Acute toxicity in Balb/c mouse xenografted with SW-620 cells assessed as mean weight loss at 10 mg/kg, ip qd administered for 5 days in presence of TMZ measured on day 9 relative to control; type: organism-based; settings: in vivo, 216 h, time 9 day
Summary of the method: (§1)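 Male BALB/c nude mice carried SW620 xenografts (6×10^6 cells s.c.), randomized at ~150 mm³ (6 per group). TMZ 50 mg/kg was given orally once daily on days 0-4, 45 min after the partner drug. Partners were 5 or 10 mg/kg intraperitoneally or 10 mg/kg by oral gavage, daily for 5 days. Vehicle was 5% DMSO/20% PEG400/10% Cremophor EL/65% saline. Tumor volume and body weight were recorded 2-3 times weekly.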

NCM460 = experiment: Cytotoxicity against human NCM460 cells assessed as reduction in cell viability incubated for 120 hrs by CCK-8 assay; type: cell-based; settings: ncm460, 120 h
MDA-MB-436 = experiment: Induction of DNA damage in human MDA-MB-436 cells assessed as increase in gammaH2AX foci formation incubated for 24 hrs by Western blot analysis; type: functional, cell-based; settings: dose microM 0.1-10, time 24.0 hrs
Summary of the method: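 MDA-MB-436 (BRCA1-/-) or Capan-1 (BRCA2-/-) cells were treated 24 h at the indicated concentrations. Lysis was in RIPA buffer with protease inhibitors, and 20-30 μg protein was run on SDS-PAGE. Blots were probed for γH2AX, with β-tubulin as the loading control, and detected by ECL.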

Mus musculus = experiment: Induction of PARP1 degradation in SW-620 cells xenografted Balb/c mouse at 25 mg/kg, ip at 1 to 24 hrs by Western blotting analysis; type: functional, organism-based; settings: time hrs 1-24
Summary of the method: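 Male BALB/c nude mice carried subcutaneous SW620 xenografts (6×10^6 cells); at 200-300 mm³ they were randomized. A single 25 mg/kg intraperitoneal dose was given. Tumors were harvested at 1, 3, 6 and 24 h, and vehicle controls at 3 h. Tumors were frozen, ground in liquid nitrogen, and PARP1 was analysed by western blot against β-tubulin.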

[9] = biological target: T1, Protein cereblon/Poly [ADP-ribose] polymerase 1; experiment: Protac activity at CRBN/PARP1 in human MDA-MB-436 cells assessed as induction of PARP1 degradation incubated for 24 hrs by Western blot analysis; type: cell-based
Summary of the method: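 Concentration-response over a wide range, 24 h exposure; PARP1 quantified by western blot and normalized to β-tubulin density; DC50 derived from two biologically independent experiments.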
Target sequence in this assay (P09874 whole entry): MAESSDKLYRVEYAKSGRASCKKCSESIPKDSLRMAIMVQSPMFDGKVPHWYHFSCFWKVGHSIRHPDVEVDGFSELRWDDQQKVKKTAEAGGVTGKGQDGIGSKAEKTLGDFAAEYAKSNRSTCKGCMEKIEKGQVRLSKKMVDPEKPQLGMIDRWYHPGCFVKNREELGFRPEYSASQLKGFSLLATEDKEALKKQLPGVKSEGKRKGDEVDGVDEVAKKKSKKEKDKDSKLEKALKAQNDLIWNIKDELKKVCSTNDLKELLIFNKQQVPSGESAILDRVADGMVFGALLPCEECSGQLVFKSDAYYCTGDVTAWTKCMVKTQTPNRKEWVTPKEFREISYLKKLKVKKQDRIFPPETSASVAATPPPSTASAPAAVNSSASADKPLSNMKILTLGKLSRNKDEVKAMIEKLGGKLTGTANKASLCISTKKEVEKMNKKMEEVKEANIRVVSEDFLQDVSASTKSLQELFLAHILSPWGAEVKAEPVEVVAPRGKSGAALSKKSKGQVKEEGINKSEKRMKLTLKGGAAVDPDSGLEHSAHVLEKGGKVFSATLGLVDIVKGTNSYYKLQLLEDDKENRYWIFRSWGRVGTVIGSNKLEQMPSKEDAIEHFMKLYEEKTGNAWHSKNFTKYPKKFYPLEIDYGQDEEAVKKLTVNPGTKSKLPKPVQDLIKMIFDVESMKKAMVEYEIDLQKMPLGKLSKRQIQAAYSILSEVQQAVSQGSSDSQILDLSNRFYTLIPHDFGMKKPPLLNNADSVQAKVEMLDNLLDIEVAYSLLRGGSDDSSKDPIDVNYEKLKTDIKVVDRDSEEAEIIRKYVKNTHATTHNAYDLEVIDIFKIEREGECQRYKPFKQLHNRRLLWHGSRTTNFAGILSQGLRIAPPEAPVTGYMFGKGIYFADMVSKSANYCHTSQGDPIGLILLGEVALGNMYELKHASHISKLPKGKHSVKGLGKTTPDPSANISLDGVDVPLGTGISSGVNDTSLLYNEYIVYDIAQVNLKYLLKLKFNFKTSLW
Target sequence in this assay (Q96SW2 whole entry): as the sequence (Q96SW2 whole entry partner) above

[10] = biological target: T1, Protein cereblon/Poly [ADP-ribose] polymerase 1; experiment: Protac activity at CRBN/PARP1 in human HCC1937 cells assessed as induction of PARP1 degradation measured after 24 hrs by Western blot analysis; type: cell-based
Summary of the method: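 The cell line was treated 24 h across a concentration range. PARP1 was measured by western blot against β-tubulin. DC50 is the average of two biologically independent experiments.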
Target sequence in this assay (P09874 whole entry): as the sequence (P09874 whole entry) above
Target sequence in this assay (Q96SW2 whole entry): as the sequence (Q96SW2 whole entry partner) above

SW-620 = experiment: Potentiation of TMZ induced antitumor activity against SW-620 cells xenografted in Balb/c mouse assessed as tumor growth suppression administered intraperitoneally once daily for 5 days; type: functional; settings: dose mg/kg 5-10, time 5.0 day; summary of the method: as §1
[11] = biological target: T1, Protein cereblon/Poly [ADP-ribose] polymerase 1; experiment: Protac activity at CRBN/PARP1 in human MDA-MB-436 cells assessed as induction of PARP1 degradation at 10 nM incubated for 24 hrs by Western blot analysis relative to control; type: cell-based
Summary of the method: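 MDA-MB-436 cells (RPMI-1640, 10% FBS) seeded 24 h, then exposed to compound at 1, 10, 100 and 1000 nM for 24 h. Lysates in RIPA with protease inhibitors, 20-30 µg protein by SDS-PAGE, PARP1 immunoblot with β-tubulin loading control; PARP1/β-tubulin ratio normalized to DMSO control set at 100.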
Target sequence in this assay (P09874 2-1014 limits assumed): as the sequence (P09874 2-1014 limits assumed) above
Target sequence in this assay (Q96SW2 whole entry partner): as the sequence (Q96SW2 whole entry partner) above

[12] = biological target: T1, Protein cereblon/Poly [ADP-ribose] polymerase 1; experiment: Protac activity at CRBN/PARP1 in human MDA-MB-436 cells assessed as induction of PARP1 degradation at 100 nM measured after 5 days by Western blot analysis; type: cell-based; settings: time 5.0 day
Summary of the method: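 MDA-MB-436 cells kept at 100 nM for up to 5 days; PARP1 followed by western blot against β-tubulin.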
Target sequence in this assay (P09874 2-1014 limits assumed): as the sequence (P09874 2-1014 limits assumed) above
Target sequence in this assay (Q96SW2 whole entry partner): as the sequence (Q96SW2 whole entry partner) above

[13] = biological target: T1, Protein cereblon/Poly [ADP-ribose] polymerase 1; experiment: Protac activity at CRBN/PARP1 in human MDA-MB-436 cells assessed as induction of PARP1 degradation at 1 to 1000 nM incubated for 24 hrs by Western blot analysis; type: cell-based; settings: dose nM 1-1000, time 24.0 hrs
Summary of the method: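 PARP1 immunoblot of MDA-MB-436 lysates after 24 h exposure at 1, 10, 100 and 1000 nM; RIPA lysis, 20-30 µg protein per lane, β-tubulin as loading control, band density normalized to DMSO control.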

Structure (SMILES): O=C(CCCCCCCCCCC(=O)N1CCN(C(=O)c2cc(Cc3n[nH]c(=O)c4ccccc34)ccc2F)CC1)NCCNc1cccc2c1C(=O)N(C1CCC(=O)NC1=O)C2=O (configuration not stated)
- Activity [1]: 12%
- Activity [2]: Active
- Activity [3]: inactive
- Cmax [4]: 1840 ng/mL
- concentration at 0.25 h [5]: 2100 nM
- Activity [6]: Active
- Activity [7]: inactive
- Activity [8]: 15%
- Activity (NCM460): Non-Toxic
- Activity (MDA-MB-436): Dose-dependent effect
- Activity (Mus musculus): Active
- DC50 [9]: 1.26 nM
- DC50 [10]: 0.384 nM
- Activity (SW-620): Dose-dependent effect
- Activity [11]: > 99%
- Activity [12]: Active
- Activity [13]: Active
